ChEMBL document CHEMBL1154783, “Study of 1,4-dihydropyridine structural scaffold: discovery of novel sirtuin activators and inhibitors” (2009)
Activity calls are given as the source filed them. No cut-off for these calls is given here.

Assays:
[1] = biological target: T1, NAD-dependent protein deacetylase sirtuin-1 (Homo sapiens) (UniProt Q96EB6); experiment: Inhibition of human SIRT1 expressed in Escherichia coli at 50 uM after 1 hr by fluorescent biochemical assay
T1 sequence (whole entry): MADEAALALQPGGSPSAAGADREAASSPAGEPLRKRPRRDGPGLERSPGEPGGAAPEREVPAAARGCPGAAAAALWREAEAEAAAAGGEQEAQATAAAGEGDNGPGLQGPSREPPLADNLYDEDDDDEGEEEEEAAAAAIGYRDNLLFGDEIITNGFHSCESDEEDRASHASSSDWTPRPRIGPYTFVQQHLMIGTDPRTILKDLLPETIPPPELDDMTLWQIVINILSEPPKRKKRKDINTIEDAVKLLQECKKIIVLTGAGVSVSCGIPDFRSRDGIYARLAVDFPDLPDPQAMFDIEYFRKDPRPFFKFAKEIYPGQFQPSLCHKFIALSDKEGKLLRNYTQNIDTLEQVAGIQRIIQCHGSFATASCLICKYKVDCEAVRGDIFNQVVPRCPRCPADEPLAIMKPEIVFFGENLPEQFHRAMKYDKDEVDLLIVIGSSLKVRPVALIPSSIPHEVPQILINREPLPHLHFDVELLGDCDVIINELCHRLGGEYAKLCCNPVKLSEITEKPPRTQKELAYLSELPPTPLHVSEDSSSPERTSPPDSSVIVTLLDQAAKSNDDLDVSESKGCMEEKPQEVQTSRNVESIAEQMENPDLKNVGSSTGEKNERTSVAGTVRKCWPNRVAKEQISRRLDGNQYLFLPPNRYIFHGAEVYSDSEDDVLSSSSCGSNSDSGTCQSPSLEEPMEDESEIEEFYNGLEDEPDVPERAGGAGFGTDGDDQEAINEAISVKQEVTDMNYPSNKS
Procedure, shortened: (§1)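 Fluor de Lys two-step assay with human SIRT1 (full length, 747 aa), SIRT2 (389 aa) or SIRT3 catalytic fragment ([…]), all expressed in E. coli. Enzyme was set at 1 U/well for SIRT1 and 5 U/well for SIRT2/SIRT3. Developer was then added for 15 min at 37 °C. Read at ex 355/em 460 nm, triplicates, background-subtracted, with autofluorescence controls for activators.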

U-937 [2] = experiment: Induction of granulocyte differentiation in human U937 cells assessed as increase in phycoerythrine-conjugated CD11c expression at 50 uM after 30 hrs by propidium iodide staining-based FACS analysis; format: functional
Procedure, shortened: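 U937 cells given 50 μM for 30 h, then stained with CD11c-PE (or PE-mouse IgG1 control) for 30 min at 4 °C in the dark. Cells were resuspended in PBS with PI (0.25 μg/mL) and analyzed by FACS, with PI-positive cells excluded. Readout: CD11c+/PI− cells.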

[3] = biological target: T2, NAD-dependent protein deacetylase sirtuin-2 (Homo sapiens) (UniProt Q8IXJ6); experiment: Inhibition of human SIRT2 expressed in Escherichia coli at 50 uM after 1 hr by fluorescent biochemical assay; procedure, shortened: as §1
T2 sequence (whole entry): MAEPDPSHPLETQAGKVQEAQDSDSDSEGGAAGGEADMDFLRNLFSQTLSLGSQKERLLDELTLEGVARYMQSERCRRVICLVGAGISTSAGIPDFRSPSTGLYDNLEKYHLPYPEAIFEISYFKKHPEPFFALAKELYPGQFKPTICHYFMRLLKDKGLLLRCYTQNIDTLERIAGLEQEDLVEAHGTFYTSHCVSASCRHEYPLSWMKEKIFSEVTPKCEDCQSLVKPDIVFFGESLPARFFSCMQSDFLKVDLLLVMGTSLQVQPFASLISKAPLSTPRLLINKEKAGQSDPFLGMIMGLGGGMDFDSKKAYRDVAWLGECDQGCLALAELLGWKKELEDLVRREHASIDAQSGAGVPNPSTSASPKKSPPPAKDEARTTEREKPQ

U-937 [4] = experiment: Induction of apoptosis in human U937 cells assessed as caspase 3/7 activity at 50 uM after 30 hrs by FACS analysis; format: functional
Procedure, shortened: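 U937 cells given 50 μM for 30 h. Apoptosis measured as caspase 3-7 activity by FACS.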

MCF7 [5] = experiment: Cell cycle arrest in human MCF7 cells assessed as accumulation at G1/S phase at 50 uM after 30 hrs by FACS analysis; format: functional, cell-based
MCF7 [6] = experiment: Induction of apoptosis in human MCF7 cells assessed as caspase 3/7 activity at 50 uM after 30 hrs by FACS analysis; format: functional, cell-based
MCF7 [7] = experiment: Induction of granulocyte differentiation in human MCF7 cells assessed as increase in phycoerythrine-conjugated CD11c expression at 50 uM after 30 hrs by propidium iodide staining-based FACS analysis; format: functional, cell-based
U937 (Homo sapiens) = experiment: Induction of granulocyte differentiation in human U937 cells assessed as increase in phycoerythrine-conjugated CD11c expression at 50 uM after 30 hrs by propidium iodide staining-based FACS analysis
[8] = biological target: T3, NAD-dependent protein deacetylase sirtuin-3, mitochondrial (Homo sapiens) (UniProt Q9NTG7); experiment: Activation of human SIRT3 expressed in Escherichia coli after 1 hr by fluorescent biochemical assay; procedure, shortened: as §1
T3 sequence (whole entry): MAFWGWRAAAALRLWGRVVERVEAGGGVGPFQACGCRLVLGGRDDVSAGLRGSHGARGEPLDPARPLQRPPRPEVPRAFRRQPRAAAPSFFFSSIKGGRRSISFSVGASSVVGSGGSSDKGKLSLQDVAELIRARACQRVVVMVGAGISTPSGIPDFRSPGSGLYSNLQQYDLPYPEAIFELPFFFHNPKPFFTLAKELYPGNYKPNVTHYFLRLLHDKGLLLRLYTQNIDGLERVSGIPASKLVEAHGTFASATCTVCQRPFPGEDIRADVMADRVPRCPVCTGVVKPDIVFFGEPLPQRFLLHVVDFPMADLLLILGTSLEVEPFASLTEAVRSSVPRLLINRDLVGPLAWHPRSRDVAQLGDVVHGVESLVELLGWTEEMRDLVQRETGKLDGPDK

[9] = biological target: T1, NAD-dependent protein deacetylase sirtuin-1 (Homo sapiens); experiment: Activation of human SIRT1 expressed in Escherichia coli after 1 hr by fluorescent biochemical assay; procedure, shortened: as §1
[10] = Inhibition of human MSC senescence assessed as appearance of senescence-associated beta-galactosidase positive cells at 50 uM after 48 hrs by optic microscopy relative to control; format: functional; set-up: scale not given: the % may be the effect or the level left
Procedure, shortened: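 Primary human MSC cultured 30 days (ninth passage), 3 × 10^5 cells/well, treated at 50 μM for 48 h. Cells fixed in 2% formaldehyde/0.2% glutaraldehyde, then stained overnight at 37 °C in pH 6 citrate/phosphate buffer with ferro/ferricyanide and 1 mg/mL X-Gal. Blue cells counted as % of total, with the control set as 100%.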

U-937 [11] = experiment: Cell cycle arrest in human U937 cells assessed as accumulation at G1/S phase at 50 uM after 30 hrs by FACS analysis; format: functional, cell-based
Procedure, shortened: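 U937 cells given 50 μM for 30 h. 2.5 × 10^5 cells lysed in hypotonic buffer (0.1% Triton X-100, 0.1% sodium citrate, 50 μg/mL PI, RNase A) for 30 min in the dark, then DNA content measured by flow cytometry. Done in triplicate.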

[12] = biological target: T2, NAD-dependent protein deacetylase sirtuin-2 (Homo sapiens); experiment: Activation of human SIRT2 expressed in Escherichia coli at 1 to 50 uM after 1 hr by fluorescent biochemical assay; procedure, shortened: as §1
[13] = biological target: T3, NAD-dependent protein deacetylase sirtuin-3, mitochondrial (Homo sapiens); experiment: Inhibition of human SIRT3 expressed in Escherichia coli at 50 uM after 1 hr by fluorescent biochemical assay; procedure, shortened: as §1
[14] = biological target: T2, NAD-dependent protein deacetylase sirtuin-2 (Homo sapiens); experiment: Activation of human SIRT2 expressed in Escherichia coli after 1 hr by fluorescent biochemical assay; procedure, shortened: as §1
C2C12 [15] = experiment: Increase in mitochondrial function in mouse C2C12 cells assessed as enhancement of mitochondrial density at 50 uM after 16 hrs by green FM dye straining-based fluorescence assay; format: functional, cell-based
Procedure, shortened: (§2)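 C2C12 myoblasts (3000 cells/well) treated for 16 h (overnight), with DMSO as control. Cells then stained with MitoTracker Green FM (200 nM) and fluorescence intensity read after subtracting background from unstained wells.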

C2C12 [16] = experiment: Stimulation of transcriptional activity of mTFA promoter in mouse C2C12 cells after 16 hrs by luciferase reporter gene assay; format: functional, cell-based
Procedure, shortened: (§3)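 C2C12 myoblasts in DMEM with 10% heat-inactivated FCS were reverse-transfected (Lipofectamine) with a luciferase reporter carrying either the wild-type mTFA promoter or a mutant lacking the NRF1 site. Cells plated at 3000/well and treated for 16 h (overnight). Luciferase activity compared with DMSO-treated cells by Student's t-test.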

C2C12 [17] = experiment: Increase in mitochondrial function in mouse C2C12 cells assessed as enhancement of mitochondrial density at 10 to 50 uM after 16 hrs by green FM dye straining-based fluorescence assay; format: functional, cell-based; procedure, shortened: as §2
[18] = biological target: T4, Peroxisome proliferator-activated receptor gamma coactivator 1-alpha (Homo sapiens) (UniProt Q9UBK2); experiment: Stimulation of PGC1-alpha-mediated transcriptional activity of mTFA promoter in mouse C2C12 cells expressing NRF1 site after 16 hrs by luciferase reporter gene assay; format: cell-based; procedure, shortened: as §3
T4 sequence (whole entry): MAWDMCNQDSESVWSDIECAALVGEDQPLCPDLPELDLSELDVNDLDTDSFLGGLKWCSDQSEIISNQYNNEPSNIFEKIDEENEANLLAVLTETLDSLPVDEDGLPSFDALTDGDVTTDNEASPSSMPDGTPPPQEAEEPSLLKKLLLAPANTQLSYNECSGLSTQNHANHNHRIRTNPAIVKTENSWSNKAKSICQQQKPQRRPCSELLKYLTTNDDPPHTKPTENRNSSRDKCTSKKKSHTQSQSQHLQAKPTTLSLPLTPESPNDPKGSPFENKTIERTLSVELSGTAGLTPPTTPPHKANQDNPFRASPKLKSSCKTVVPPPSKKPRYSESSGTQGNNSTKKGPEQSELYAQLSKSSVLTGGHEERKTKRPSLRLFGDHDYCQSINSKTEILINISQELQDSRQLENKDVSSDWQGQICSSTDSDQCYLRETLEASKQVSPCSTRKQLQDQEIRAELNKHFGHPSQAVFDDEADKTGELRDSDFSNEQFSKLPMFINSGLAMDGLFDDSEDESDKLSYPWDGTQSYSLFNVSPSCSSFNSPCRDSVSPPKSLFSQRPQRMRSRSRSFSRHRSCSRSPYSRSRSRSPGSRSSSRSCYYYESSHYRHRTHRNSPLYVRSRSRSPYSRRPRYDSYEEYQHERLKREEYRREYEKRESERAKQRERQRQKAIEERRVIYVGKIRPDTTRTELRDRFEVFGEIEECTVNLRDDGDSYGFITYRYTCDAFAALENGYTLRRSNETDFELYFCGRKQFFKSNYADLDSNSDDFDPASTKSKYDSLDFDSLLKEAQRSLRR

Row | SMILES | inhibition [1] | inhibition [3] | Activity (U-937 [4]) | Activity (MCF7 [5]) | Activity (MCF7 [6]) | Activity (U937 (Homo sapiens)) | EC150 [8] | Activity [9] | Activity [10] | Activity (U-937 [11]) | Activity [13] | further results
1 | NC(=O)C1=CN(c2ccccc2)C=C(C(N)=O)C1c1ccccc1 | 89.1% | – | – | – | – | – | – | – | – | – | – | –
2 | CCOC(=O)C1=CN(CCc2ccccc2)C=C(C(=O)OCC)C1c1ccccc1 | 76.6% | 49.6% | 3% | inactive | inactive | – | – | – | – | – | – | Activity (U-937 [2]): 12.3%; Activity (MCF7 [7]): inactive
3 | CCOC(=O)C1=CN(c2ccccc2)C=C(C(=O)OCC)C1c1ccccc1 | 63.6% | 51.3% | 3% | inactive | inactive | inactive | – | – | – | – | – | –
4 | NC(=O)C1=CN(Cc2ccccc2)C=C(C(N)=O)C1c1ccccc1 | inactive | inactive | – | inactive | inactive | inactive | > 50 µM | Dose-dependent effect | 65% | Active | inactive | Activity [12]: inactive
5 | O=C(O)C1=CN(Cc2ccccc2)C=C(C(=O)O)C1c1ccccc1 | inactive | inactive | – | inactive | inactive | inactive | 50 µM | Dose-dependent effect | 70% | Active | inactive | EC150 [9]: 1 µM; EC150 [14]: 15 µM
6 | CCOC(=O)C1=CN(C2CC2)C=C(C(=O)OCC)C1c1ccccc1 | – | 53.7% | 3% | inactive | inactive | inactive | – | – | – | – | – | –
7 | Oc1ccc(/C=C/c2cc(O)cc(O)c2)cc1 [RESVERATROL] | – | – | – | – | – | – | – | – | 50% | – | – | Activity (C2C12 [15]): Active
8 | O=C(O)C1=CN(c2ccccc2)C=C(C(=O)O)C1c1ccccc1 | 86.6% | – | – | – | – | – | – | – | – | – | – | –
9 | CCOC(=O)C1=CN(Cc2ccccc2)C=C(C(=O)OCC)C1c1ccccc1 | inactive | inactive | – | inactive | inactive | inactive | 50 µM | Dose-dependent effect | – | Active | inactive | Activity (C2C12 [16]): inactive; Activity (C2C12 [17]): Active; EC150 [9]: 1 µM; EC150 [14]: 25 µM; Activity [18]: Dose-dependent effect
